Measured values taken from ChEMBL document CHEMBL2021785, “Compounds of Alpinia katsumadai as potential efflux inhibitors in Mycobacterium smegmatis” (2012).
≈ marks a conversion by molar mass, not a printed value.

Legend:
[1] = tested on: Mycolicibacterium smegmatis; test: Antibacterial activity against Mycobacterium smegmatis mc2 155 after 72 hrs by MTT assay; type: functional; settings: str. MC2 155, 72 h
Procedure, shortened: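 Broth dilution in Mueller-Hinton broth; compounds dissolved in DMSO, two-fold serial dilutions; inoculum adjusted to McFarland 0.5 and diluted to final 5 × 10^5 cfu/mL; cells pre-grown on Columbia blood agar with 5% horse blood, 37 °C, 72 h. Plates incubated 37 °C for 72 h; MIC read after MTT as lowest concentration inhibiting growth.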

[2] = tested on: Mycolicibacterium smegmatis MC2 155; test: Inhibition of Multidrug resistance efflux pump in Mycobacterium smegmatis mc2 155 assessed as modulation of EtBr-mediated antibacterial activity measuring ratio of EtBr MIC to EtBr and compound MIC at 4 mg/L after 72 hrs by MTT assay
Procedure, shortened: (§1)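 Checkerboard-type modulation by broth dilution in MHB with DMSO-dissolved modulators: either modulator held constant (half its MIC) with two-fold serially diluted antibiotic/EtBr, or antibiotic fixed with modulator serially diluted. Final inoculum 5 × 10^5 cfu/mL, 37 °C, 72 h, MTT read-out. Modulation factor quantifies shift in antibiotic/EtBr MIC; FICI assesses combination effect.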

[3] = tested on: Mycolicibacterium smegmatis MC2 155; test: Inhibition of Multidrug resistance efflux pump in Mycobacterium smegmatis mc2 155 assessed as modulation of isoniazid-mediated antibacterial activity measuring ratio of isoniazid MIC to isoniazid and compound MIC at 4 mg/L after 72 hrs by MTT assay; procedure, shortened: as §1
[4] = tested on: Mycolicibacterium smegmatis MC2 155; test: Inhibition of Multidrug resistance efflux pump in Mycobacterium smegmatis mc2 155 assessed as modulation of rifampicin-mediated antibacterial activity measuring ratio of rifampicin MIC to rifampicin and compound MIC at 4 mg/L after 72 hrs by MTT assay; procedure, shortened: as §1
[5] = tested on: Mycolicibacterium smegmatis MC2 155; test: Inhibition of Multidrug resistance efflux pump in Mycobacterium smegmatis mc2 155 assessed as modulation of EtBr-mediated antibacterial activity measuring ratio of EtBr MIC to EtBr and compound MIC at 64 mg/L after 72 hrs by MTT assay; procedure, shortened: as §1
[6] = tested on: Mycolicibacterium smegmatis MC2 155; test: Inhibition of Multidrug resistance efflux pump in Mycobacterium smegmatis mc2 155 assessed as modulation of isoniazid-mediated antibacterial activity measuring ratio of isoniazid MIC to isoniazid and compound MIC at 64 mg/L after 72 hrs by MTT assay; procedure, shortened: as §1
[7] = tested on: Mycolicibacterium smegmatis MC2 155; test: Inhibition of Multidrug resistance efflux pump in Mycobacterium smegmatis mc2 155 assessed as modulation of EtBr-mediated antibacterial activity measuring ratio of EtBr MIC to EtBr and compound MIC at 32 mg/L after 72 hrs by MTT assay; procedure, shortened: as §1
[8] = tested on: Mycolicibacterium smegmatis MC2 155; test: Inhibition of Multidrug resistance efflux pump in Mycobacterium smegmatis mc2 155 assessed as modulation of ciprofloxacin-mediated antibacterial activity measuring ratio of ciprofloxacin MIC to ciprofloxacin and compound MIC at 32 mg/L after 72 hrs by MTT assay; procedure, shortened: as §1
[9] = tested on: Mycolicibacterium smegmatis MC2 155; test: Inhibition of Multidrug resistance efflux pump in Mycobacterium smegmatis mc2 155 assessed as modulation of ethambutol-mediated antibacterial activity measuring ratio of ethambutol MIC to ethambutol and compound MIC at 32 mg/L after 72 hrs by MTT assay; procedure, shortened: as §1
[10] = tested on: Mycolicibacterium smegmatis MC2 155; test: Inhibition of Multidrug resistance efflux pump in Mycobacterium smegmatis mc2 155 assessed as modulation of isoniazid-mediated antibacterial activity measuring ratio of isoniazid MIC to isoniazid and compound MIC at 32 mg/L after 72 hrs by MTT assay; procedure, shortened: as §1
[11] = tested on: Mycolicibacterium smegmatis MC2 155; test: Inhibition of Multidrug resistance efflux pump in Mycobacterium smegmatis mc2 155 assessed as modulation of rifampicin-mediated antibacterial activity measuring ratio of rifampicin MIC to rifampicin and compound MIC at 32 mg/L after 72 hrs by MTT assay; procedure, shortened: as §1
[12] = tested on: Mycolicibacterium smegmatis MC2 155; test: Inhibition of Multidrug resistance efflux pump in Mycobacterium smegmatis mc2 155 assessed as modulation of EtBr-mediated antibacterial activity measuring fractional inhibitory concentration index at 32 mg/L after 72 hrs by MTT assay; procedure, shortened: as §1
[13] = tested on: Mycolicibacterium smegmatis MC2 155; test: Inhibition of Multidrug resistance efflux pump in Mycobacterium smegmatis mc2 155 assessed as modulation of rifampicin-mediated antibacterial activity measuring fractional inhibitory concentration index at 32 mg/L after 72 hrs by MTT assay; procedure, shortened: as §1
[14] = tested on: Mycolicibacterium smegmatis MC2 155; test: Inhibition of Multidrug resistance efflux pump in Mycobacterium smegmatis mc2 155 assessed as EtBr accumulation measuring relative fluorescence at half the MIC measured for 60 mins by spectrophotometry relative to control
Procedure, shortened: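 Overnight 7H9/ADC culture (37 °C, 100 rpm) centrifuged and resuspended in PBS with 0.05% Tween 80 to OD600 0.4. Cells mixed 1:1 with test solutions containing 0.5 mg/L EtBr and 0.4% glucose, compounds from MIC down to 1/16 MIC. Fluorescence (ex 531/em 590 nm) read every 50 s at 37 °C for 60 min; repeated at least three times.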

[15] = tested on: Mycolicibacterium smegmatis MC2 155; test: Inhibition of Multidrug resistance efflux pump in Mycobacterium smegmatis mc2 155 assessed as inhibition of EtBr efflux measuring normalized fluorescence at half the MIC measured for 60 mins by spectrophotometry relative to control
[16] = tested on: Mycolicibacterium smegmatis MC2 155; test: Inhibition of Multidrug resistance efflux pump in Mycobacterium smegmatis mc2 155 assessed as modulation of EtBr-mediated antibacterial activity measuring reduction in MIC at 1/2 of MIC after 72 hrs by MTT assay relative to control; procedure, shortened: as §1
[17] = tested on: Mycolicibacterium smegmatis MC2 155; test: Inhibition of Multidrug resistance efflux pump in Mycobacterium smegmatis mc2 155 assessed as modulation of rifampicin-mediated antibacterial activity measuring reduction in MIC at 1/2 of MIC after 72 hrs by MTT assay relative to control; procedure, shortened: as §1
[18] = tested on: Mycolicibacterium smegmatis MC2 155; test: Inhibition of Multidrug resistance efflux pump in Mycobacterium smegmatis mc2 155 assessed as modulation of ciprofloxacin-mediated antibacterial activity measuring ratio of ciprofloxacin MIC to ciprofloxacin and compound MIC at 64 mg/L after 72 hrs by MTT assay; procedure, shortened: as §1
[19] = tested on: Mycolicibacterium smegmatis MC2 155; test: Inhibition of Multidrug resistance efflux pump in Mycobacterium smegmatis mc2 155 assessed as modulation of ethambutol-mediated antibacterial activity measuring ratio of ethambutol MIC to ethambutol and compound MIC at 64 mg/L after 72 hrs by MTT assay; procedure, shortened: as §1
[20] = tested on: Mycolicibacterium smegmatis MC2 155; test: Inhibition of Multidrug resistance efflux pump in Mycobacterium smegmatis mc2 155 assessed as modulation of rifampicin-mediated antibacterial activity measuring ratio of rifampicin MIC to rifampicin and compound MIC at 64 mg/L after 72 hrs by MTT assay; procedure, shortened: as §1
[21] = tested on: Mycolicibacterium smegmatis MC2 155; test: Inhibition of Multidrug resistance efflux pump in Mycobacterium smegmatis mc2 155 assessed as modulation of EtBr-mediated antibacterial activity measuring fractional inhibitory concentration index at 64 mg/L after 72 hrs by MTT assay; procedure, shortened: as §1
[22] = tested on: Mycolicibacterium smegmatis MC2 155; test: Inhibition of Multidrug resistance efflux pump in Mycobacterium smegmatis mc2 155 assessed as modulation of rifampicin-mediated antibacterial activity measuring fractional inhibitory concentration index at 64 mg/L after 72 hrs by MTT assay; procedure, shortened: as §1

Compound: CC[C@@H](CO)NCCN[C@@H](CC)CO [ETHAMBUTOL]
- MIC [1]: 1 µg/mL (≈ 4.89 µM)

Compound: CN(C)CCCN1c2ccccc2Sc2ccc(Cl)cc21 [CHLORPROMAZINE]
- MIC [1]: 64 µg/mL (≈ 201 µM)

Compound: CCCCCCCC/C=C\CCCCCCCC(=O)O [OLEIC ACID]
- MIC [1]: 8 µg/mL (≈ 28.3 µM)
- Ratio [2]: 1
- Ratio [3]: 1
- Ratio [4]: 4

Compound: CCCCCCCCCCCCCCCC(=O)O [PALMITIC ACID]
- MIC [1]: 128 µg/mL (≈ 499 µM)
- Ratio [5]: 1
- Ratio [6]: 0.5

Compound: O=C(CCc1ccccc1)C[C@@H](O)/C=C/c1ccccc1
- MIC [1]: 64 µg/mL (≈ 228 µM)
- Ratio [7]: 8
- Ratio [8]: 2
- Ratio [9]: 1
- Ratio [10]: 1
- Ratio [11]: 4
- fractional inhibitory concentration index (FICI) [12]: 0.25
- fractional inhibitory concentration index (FICI) [13]: 0.75
- RFU [14]: 15100
- normalized EtBr fluorescence relative to control [15]: 0.72
- fold change (FC) [16]: 4
- fold change (FC) [17]: 4

Compound: O[C@@H](CCc1ccccc1)C[C@H](O)/C=C/c1ccccc1
- MIC [1]: ≥ 128 µg/mL
- Ratio [5]: 8
- Ratio [18]: 2
- Ratio [19]: 2
- Ratio [6]: 2
- Ratio [20]: 4
- fractional inhibitory concentration index (FICI) [21]: 0.25
- fractional inhibitory concentration index (FICI) [22]: 0.75
- RFU [14]: 16500
- normalized EtBr fluorescence relative to control [15]: 0.746
- fold change (FC) [16]: 4
- fold change (FC) [17]: 4

Compound: CC/C=C\C/C=C\C/C=C\CCCCCCCC(=O)O [LINOLENIC ACID]
- MIC [1]: 8 µg/mL (≈ 28.7 µM)
- Ratio [2]: 4
- Ratio [3]: 1
- Ratio [4]: 4
- fold change (FC) [16]: 4
- fold change (FC) [17]: 4

Compound: COc1ccc(CCN(C)CCCC(C#N)(c2ccc(OC)c(OC)c2)C(C)C)cc1OC (stereo not given) [VERAPAMIL]
- MIC [1]: 512 µg/mL (≈ 1130 µM)
